Screening results from PubChem.
Only some compounds are listed: those with a hit (about 2.4% of all), similar ones and a draw of the others.
CASP6 VEID inh – caspase-6 (human) enzyme inhibition. purified caspase-6, Z-VEID-R110 cleavage fluorescence. inhibition, % at 12.5 µM. 350,000 tested, 0.53% active. AID 686996;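 active = mean inhibition across replicates at least about 35%, with every replicate also reaching that limit, limit read from the data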;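 note: 0% = median of neutral control wells and 100% = no fluorescence left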
ERAP1 inh – ERAP1 (human) enzyme inhibition | recombinant ERAP1, Leu-AMC fluorescence, 60 min | AID 652197 | Q9NZ08 | inhibition, % at 10.7 µM | 340,000 tested, 0.15% active;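 active = mean replicate inhibition of at least 30%, or all replicates individually reaching that 30% level; inactive = mean below 30% and not every replicate reaching it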;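 note: 0% = neutral control wells and 100% = L-leucinethiol positive control wells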
S100A4 inh HTS – blocks human S100A4 binding to myosin IIA peptide. inhibition, % at 10.7 µM. 360,000 tested, 0.14% active. S100A4/TAMRA-MyoIIA peptide fluorescence polarization. P26447;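 active = mean inhibition of at least 70% across replicates, with every replicate also reaching that level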
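Test system: S100A4 monomer protein. Medium: HEPES buffer with Ca2+, pH 7.2. Reagent: fluorescent myosin IIA peptide, 5 nM. Compound dosing: single-point compound testing. Timing: 5 min between mix addition and reading. Benchmarks: DMSO neutral and TFP positive wells.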
rRNA inh HTS – inhibits bacterial ribosomal RNA function over humanized ribosomes. E. coli WT GFP vs humanized-ribosome RFP mutants, fluorescence, 24 h; hits give low values; DMSO median 0, no signal -100. GFP signal change (wild-type ribosome), % (test concentration not listed). 350,000 tested, 1.6% active. AID 720706;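 active = significant combined selectivity score with lowered wild-type GFP, culture density cut under 30%, mutant RFP and density less affected; inactive = any of these conditions unmet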
PGC1a acetyl inh – lowers PGC1a acetylation signal in U2OS cells | AlphaScreen anti-acetyl-lysine; with virally co-expressed GCN5 acetyltransferase | inhibition, % at 15.6 µM | 350,000 tested, 0.17% active | AID 651687;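 active = every replicate shows inhibition of at least 40%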;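 note: 0% = neutral control wells and 100% = positive control wells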
ARNT-TACC3 inh – disruptors of human ARNT/TACC3 interaction | Q9Y6A5 | AlphaScreen His-ARNT PAS-B/GST-TACC3 binding, luminescence; TACC3 fragment carries E629A point mutation | inhibition, % at 9.99 µM | 390,000 tested, 0.66% active | AID 623870;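 active = mean inhibition of replicates at least 50% and at least half of replicates each reaching 50%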;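 note: 0% = complete ARNT plus TACC3 wells and 100% = ARNT alone without TACC3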
* marks the source's active call; other numbers are inactive results; nt = not tested or not shown.

SMILES | CASP6 VEID inh | ERAP1 inh | S100A4 inh HTS | rRNA inh HTS | PGC1a acetyl inh | ARNT-TACC3 inh
CCCOc1ccc(/C(O)=C2/C(=O)C(=O)N(CCCn3ccnc3)C2c2ccc(C)o2)cc1 (stereo unspecified) | -2 | -4 | -4 | -18* | 5 | -4
CC(C)Oc1ccc(OCCn2c(=S)[nH]c3c(N)ncnc32)cc1 | -5 | 3 | 4 | -31 | nt | 2
COc1ccc(-c2cnc(N)nc2-c2ccc(OC)cc2O)cc1 | 0 | 6 | -5 | -28* | 22 | nt
COc1ccc(C#Cc2ccc([C@H]3[C@@H](CO)N4CCCCN(C(=O)Nc5ccc(F)cc5)C[C@H]34)cc2)cc1 | 2 | 0 | 7 | -53 | -57 | -2
O=C(O)CCCn1c(O)c(C=C2N=c3ccccc3=N2)sc1=S | 41* | 4 | 7 | 5 | 38 | 1
Cc1noc(C)c1NC(=O)Nc1ccc2c(c1)CC(=O)N([C@@H](C)CO)C[C@@H](C)[C@@H](CN(C)Cc1ccc(C(F)(F)F)cc1)O2 | 0 | -2 | -6 | 0 | 11 | 17
COc1cc2[nH]c(=S)nc(NC3CCCCCC3)c2cc1OC | -5 | -1 | -5 | -39 | nt | nt
CN(c1cccc(NC(=O)c2ccc(N(C)S(=O)(=O)c3ccccc3)cc2)c1)S(C)(=O)=O | 3 | 3 | 3 | -17* | nt | 1
COC(=O)[C@@]1(C)[C@H]2C(=O)N(Cc3ccccc3)C(=O)[C@H]2[C@H]2CN=C(SCc3ccc(Cl)cc3)N21 | 3 | 1 | -7 | -21* | 1 | -3
O=C(CNC(=O)c1cccnc1)N/N=C/c1ccc(O)cc1O | -1 | -2 | 0 | -2 | 8 | 80*
CC(C)(C)NC(=O)CCN(/N=C/c1ccncc1)C1=NS(=O)(=O)c2ccccc21 | 1 | 1 | 3 | 9 | 2 | 63*
O=C(COc1ccc(/C=C\[N+](=O)[O-])cc1)N1CCOCC1 | -4 | -2 | 2 | 18 | 11 | -1
COc1ccc(-c2cnc3c(c2)C(=O)N([C@H](C)CO)C[C@@H](C)[C@@H](CN(C)C(=O)C2CCC2)O3)cc1 | 2 | 1 | 12 | 4 | 6 | -3
O=S(=O)(Nc1cccc(-c2cn3c(n2)SCC3)c1)c1ccccc1F | 6 | 37* | -2 | 1 | 1 | 4
COc1ccc([N+](=O)[O-])cc1N1C(=O)c2cccnc2C1=O | 2 | -25 | -2 | 8 | nt | 50*
CC(=O)OC1C2CCC1C([N+]1(C)CCCCC1)CC2 (stereo unspecified) | -11 | 35* | 0 | 25 | 5 | 2
O=C(NCc1ccc(F)cc1)[C@H]1[C@H](CO)[C@H]2Cn3c(cccc3=O)[C@@H]1N2C(=O)C1CC1 | 0 | 2 | 0 | 3 | -4 | nt
Cc1cc(C)nc(SCC(=O)c2ccc(O)c(O)c2)n1 | 30 | -2 | -2 | 14 | -2 | 28
O=C(CN1C(=O)NC2(CCOc3ccccc32)C1=O)c1ccc(Cl)cc1 (stereo unspecified) | 78* | -1 | 1 | -19 | -10 | 4
O=C(Nc1ccc(N2CCN(Cc3ccccc3F)CC2)cc1)c1ccccc1[N+](=O)[O-] | 2 | -1 | -5 | -26 | -22 | -3
CC(C)(C)c1ccc(C(=O)Nc2nnc(Cc3c[nH]c4ccccc34)s2)cc1 | nt | nt | nt | nt | nt | -2
O=C(CC1CC1)N1CC(=O)N2[C@H](CO)[C@@H](c3ccc(-c4ccccc4)cc3)[C@@H]2C1 | 0 | -2 | 1 | 3 | -1 | nt
NC(=O)C1C(=O)c2ccccc2C1(C[N+](=O)[O-])c1ccccc1 (stereo unspecified) | 69* | 2 | 4 | -2 | 0 | nt
COC(=O)c1ccc(C2/C(=C(\O)c3cccc(OC)c3)C(=O)C(=O)N2CCCN(C)C)cc1 (stereo unspecified) | -6 | -1 | 1 | nt | nt | 59*
C[C@H](CO)N1C[C@H](C)[C@H](CN(C)S(=O)(=O)c2ccc(F)cc2)Oc2ncc(C#Cc3cccc(F)c3)cc2C1=O | 0 | 1 | -7 | 3 | -12 | 1
